{"source": "ChEMBL document CHEMBL1123462", "about": "“Indolo[2,1-c][1,4]benzodiazepines: a new class of antiallergic agents” (J Med Chem, 1986)", "key": {"Rattus norvegicus [1]": {"system": "Rattus norvegicus", "assay": "Compound was tested for the inhibition of rat passive cutaneous anaphylaxis (PCA) administered intraperitoneally", "assay_type": "functional", "conditions": "ip", "method_in_brief": "(§1)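 Male Sprague-Dawley rats were given 0.05 mL of high-titer IgE rat anti-ovalbumin antiserum intradermally. 24 h later: iv ovalbumin plus Evans Blue in saline, with simultaneous intradermal serotonin and histamine. Drug given ip 1 h before antigen. At 30 min, skin was reflected and wheal size and colour scored against a chart. %inhibition = (1 − mean treated/mean control score)×100. Dunnett's test, p ≤ 0.05.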"}, "Rattus norvegicus [2]": {"system": "Rattus norvegicus", "assay": "Compound was tested for percent inhibition, at 0.37 mg/kg administered intraperitoneally against serotonin by Dunnett's test", "assay_type": "functional", "conditions": "ip, route intraperitoneal", "method_in_brief": "as §1"}, "Rattus norvegicus [3]": {"system": "Rattus norvegicus", "assay": "Compound was tested for percent inhibition, at 3.3 mg/kg administered intraperitoneally against serotonin by Dunnett's test", "assay_type": "functional", "conditions": "ip, route intraperitoneal", "method_in_brief": "as §1"}, "Cavia porcellus [4]": {"system": "Cavia porcellus", "assay": "Inhibition of guinea pig ALA at a dose of 1 mg/kg 24 hr after postdosing intraperitoneally", "assay_type": "functional", "conditions": "ip, route intraperitoneal", "method_in_brief": "(§2)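 Guinea pigs were sensitized with egg albumin 1 mg sc plus pertussis vaccine adjuvant. Two weeks later they were anesthetized (pentobarbital 65 mg/kg ip) and cannulated. Drug was given ip or orally at 1 mg/kg. Challenge with egg albumin 0.5 mg/kg iv at 1, 7, 8 or 24 h post-dose, with bronchoconstriction measured. %inhibition given as mean ± SD.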"}, "Rattus norvegicus [5]": {"system": "Rattus norvegicus", "assay": "Compound was tested for percent inhibition, at 3.3 mg/kg administered intraperitoneally against histamine by Dunnett's test", "assay_type": "functional", "conditions": "ip, route intraperitoneal", "method_in_brief": "as §1"}, "Rattus norvegicus [6]": {"system": "Rattus norvegicus", "assay": "Compound was tested […] for the inhibition of serotonin release in rat peritoneal cell", "assay_type": "functional"}, "Cavia porcellus [7]": {"system": "Cavia porcellus", "assay": "Inhibition of guinea pig ALA at a dose of 1 mg/kg 7 hr after postdosing intraperitoneally", "assay_type": "functional", "conditions": "ip, route intraperitoneal", "method_in_brief": "as §2"}, "Cavia porcellus [8]": {"system": "Cavia porcellus", "assay": "Inhibition of guinea pig ALA at a dose of 1 mg/kg 1 hr after postdosing orally", "assay_type": "functional", "conditions": "route oral", "method_in_brief": "as §2"}, "Rattus norvegicus [9]": {"system": "Rattus norvegicus", "assay": "Compound was tested for percent inhibition, at 0.37 mg/kg administered intraperitoneally against histamine", "assay_type": "functional", "conditions": "ip, route intraperitoneal", "method_in_brief": "as §1"}, "Rattus norvegicus [10]": {"system": "Rattus norvegicus", "assay": "Compound was tested for the inhibition of rat passive cutaneous anaphylaxis (PCA) at 0.37 mg/kg dose ip (1h pretreatment)", "assay_type": "functional", "conditions": "route intraperitoneal", "method_in_brief": "as §1"}, "Rattus norvegicus [11]": {"system": "Rattus norvegicus", "assay": "Compound was tested for percent inhibition, at 3.3 mg/kg administered intraperitoneally against rat passive cutaneous anaphylaxis by Dunnett's test", "assay_type": "functional", "conditions": "ip, route intraperitoneal", "method_in_brief": "as §1"}, "Cavia porcellus [12]": {"system": "Cavia porcellus", "assay": "Compound was tested for the inhibition of guinea pig active lung anaphylaxis (ALA) administered intravenously", "assay_type": "functional", "conditions": "iv", "method_in_brief": "(§3)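 Guinea pigs were sensitized with egg albumin 1 mg sc plus Bordetella pertussis vaccine adjuvant. Two weeks later: pentobarbital 65 mg/kg ip, then trachea, jugular vein and carotid cannulated. Drug given iv before an iv egg albumin challenge (0.5 mg/kg). Airway resistance (bronchoconstriction) and arterial pressure monitored. %inhibition given as mean ± SE; ED50 iv with 95% confidence limits.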"}, "Cavia porcellus [13]": {"system": "Cavia porcellus", "assay": "Inhibition of guinea pig ALA at a dose of 1 mg/kg 1 hr after postdosing intraperitoneally", "assay_type": "functional", "conditions": "ip, route intraperitoneal", "method_in_brief": "as §2"}, "Cavia porcellus [14]": {"system": "Cavia porcellus", "assay": "Inhibition of guinea pig ALA at a dose of 1 mg/kg 8 hr after postdosing orally", "assay_type": "functional", "conditions": "route oral", "method_in_brief": "as §2"}, "Cavia porcellus [15]": {"system": "Cavia porcellus", "assay": "Compound was tested for the inhibition of guinea pig active lung anaphylaxis (ALA) at 0.001 mg/kg iv", "assay_type": "functional", "method_in_brief": "as §3"}, "Cavia porcellus [16]": {"system": "Cavia porcellus", "assay": "Inhibition of guinea pig ALA at a dose of 1 mg/kg 24 hr after postdosing orally", "assay_type": "functional", "conditions": "route oral", "method_in_brief": "as §2"}, "Rattus norvegicus [17]": {"system": "Rattus norvegicus", "assay": "Compound was tested for the inhibition of rat passive cutaneous anaphylaxis (PCA) at 10 mg/kg dose ip (1h pretreatment)", "assay_type": "functional", "conditions": "route intraperitoneal"}, "Rattus norvegicus [18]": {"system": "Rattus norvegicus", "assay": "Compound was tested for percent inhibition, at 10 mg/kg administered intravenously against serotonin by Dunnett's test", "conditions": "iv"}, "Rattus norvegicus [19]": {"system": "Rattus norvegicus", "assay": "Compound was tested for percent inhibition, at 1 mg/kg administered intravenously against histamine", "conditions": "iv, read-out: Inhibition"}, "Rattus norvegicus [20]": {"system": "Rattus norvegicus", "assay": "Compound was tested for percent inhibition, at 10 mg/kg administered intravenously against histamine by Dunnett's test", "conditions": "iv"}, "Rattus norvegicus [21]": {"system": "Rattus norvegicus", "assay": "Compound was tested for percent inhibition, at 1 mg/kg administered intravenously against rat passive cutaneous anaphylaxis by Dunnett''s test", "conditions": "iv, read-out: Inhibition"}, "Rattus norvegicus [22]": {"system": "Rattus norvegicus", "assay": "Compound was tested for the inhibition of rat passive cutaneous anaphylaxis (PCA) at 10 mg/kg dose iv (5 min pretreatment)", "assay_type": "functional", "method_in_brief": "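Rat skin IgE/ovalbumin PCA with simultaneous intradermal histamine and serotonin wheals. Drug given iv 5 min before the iv ovalbumin/Evans Blue challenge. Read 30 min later by wheal size and colour score. %inhibition = (1 − mean treated/mean control score)×100. Dunnett's test, p ≤ 0.05.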"}, "Cavia porcellus [23]": {"system": "Cavia porcellus", "assay": "Compound was tested for the inhibition of guinea pig active lung anaphylaxis (ALA) at 100 mg/kg iv", "assay_type": "functional", "method_in_brief": "as §3"}, "Rattus norvegicus [24]": {"system": "Rattus norvegicus", "assay": "Compound was tested for the inhibition of rat passive cutaneous anaphylaxis (PCA) at 10 mg/kg dose ip", "assay_type": "functional", "conditions": "route intraperitoneal"}}, "data": [{"smiles": "CN1CCC(=C2c3ccccc3CC(=O)c3sccc32)CC1", "note": "[KETOTIFEN]", "values": [{"measurement": "ED50", "setting": "Rattus norvegicus [1]", "result": 0.32, "unit": "mg/kg"}, {"measurement": "inhibition in vivo at 0.37 mg/kg", "setting": "Rattus norvegicus [2]", "result": 14.8, "unit": "%"}, {"measurement": "inhibition in vivo at 3.3 mg/kg", "setting": "Rattus norvegicus [3]", "result": 35.3, "unit": "%"}, {"measurement": "inhibition in vivo at 1 mg/kg", "setting": "Cavia porcellus [4]", "result": 6.5, "unit": "%"}, {"measurement": "inhibition in vivo at 3.3 mg/kg", "setting": "Rattus norvegicus [5]", "result": 62.5, "unit": "%"}, {"measurement": "IC50", "setting": "Rattus norvegicus [6]", "result": 22.9, "unit": "µM"}, {"measurement": "inhibition in vivo at 1 mg/kg", "setting": "Cavia porcellus [7]", "result": 68, "unit": "%"}, {"measurement": "inhibition in vivo at 1 mg/kg", "setting": "Cavia porcellus [8]", "result": 68, "unit": "%"}, {"measurement": "inhibition in vivo at 0.37 mg/kg", "setting": "Rattus norvegicus [9]", "result": 64.6, "unit": "%"}, {"measurement": "inhibition in vivo at 0.37 mg/kg", "setting": "Rattus norvegicus [10]", "result": 63.3, "unit": "%"}, {"measurement": "inhibition in vivo at 3.3 mg/kg", "setting": "Rattus norvegicus [11]", "result": 92.4, "unit": "%"}, {"measurement": "ED50", "setting": "Cavia porcellus [12]", "result": 0.002, "unit": "mg/kg"}, {"measurement": "inhibition in vivo at 1 mg/kg", "setting": "Cavia porcellus [13]", "result": 82, "unit": "%"}, {"measurement": "inhibition in vivo at 1 mg/kg", "setting": "Cavia porcellus [14]", "result": 73, "unit": "%"}, {"measurement": "inhibition in vivo at 0.001 mg/kg", "setting": "Cavia porcellus [15]", "result": 57, "unit": "%"}, {"measurement": "inhibition in vivo at 1 mg/kg", "setting": "Cavia porcellus [16]", "result": 37, "unit": "%"}]}, {"smiles": "c1ccc2c(c1)Cn1c(cc3ccccc31)C(N1CCOCC1)=N2", "values": [{"measurement": "inhibition in vivo at 10 mg/kg", "setting": "Rattus norvegicus [17]", "result": 0.4, "unit": "%"}]}, {"smiles": "OC1CCN(C2=Nc3ccccc3Cn3c2cc2ccccc23)CC1", "values": [{"measurement": "inhibition in vivo at 10 mg/kg", "setting": "Rattus norvegicus [17]", "result": 40.2, "unit": "%"}]}, {"smiles": "O=C([O-])c1cc(=O)c2c(OCC(O)COc3cccc4oc(C(=O)[O-])cc(=O)c34)cccc2o1.[Na+].[Na+]", "note": "[CROMOLYN SODIUM]", "values": [{"measurement": "ED50", "setting": "Rattus norvegicus [1]", "result": 2.55, "unit": "mg/kg"}, {"measurement": "inhibition in vivo at 10 mg/kg", "setting": "Rattus norvegicus [18]", "result": 21.4, "unit": "%"}, {"measurement": "inhibition in vivo at 1 mg/kg", "setting": "Rattus norvegicus [19]", "result": 0, "unit": "%"}, {"measurement": "IC50", "setting": "Rattus norvegicus [6]", "result": 256, "unit": "µM"}, {"measurement": "inhibition in vivo at 10 mg/kg", "setting": "Rattus norvegicus [20]", "result": 8.5, "unit": "%"}, {"measurement": "inhibition in vivo at 1 mg/kg", "setting": "Rattus norvegicus [21]", "result": 37, "unit": "%"}, {"measurement": "inhibition in vivo at 10 mg/kg", "setting": "Rattus norvegicus [22]", "result": 97, "unit": "%"}, {"measurement": "inhibition in vivo at 100 mg/kg", "setting": "Cavia porcellus [23]", "result": 25, "unit": "%"}]}, {"smiles": "O=C1Nc2ccccc2Cn2c1cc1ccccc12", "values": [{"measurement": "inhibition in vivo at 10 mg/kg", "setting": "Rattus norvegicus [24]", "result": 23.2, "unit": "%"}]}, {"smiles": "CCOC(=O)N1CCN(C2=Nc3ccccc3Cn3c2cc2ccccc23)CC1", "values": [{"measurement": "ED50", "setting": "Rattus norvegicus [1]", "result": 0.67, "unit": "mg/kg"}, {"measurement": "inhibition in vivo at 0.37 mg/kg", "setting": "Rattus norvegicus [10]", "result": 38.7, "unit": "%"}]}]}
